The list is not random: actives were taken first. Their share in the collection is about 12%.
MT stabilize HCS: microtubule stabilizers in HeLa cells, primary screen, imaging, high-content imaging; hit rate 0.83% among 200,000; % tubulin-high responders, % at 10 µM; HeLa tubulin immunostaining HCS, 24 h; share of cells brighter than vehicle mean+2SD;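 active means plate Z-score above 3 for both tubulin-high and condensed-nucleus cell shares, with cell loss under 80%, at 10 µM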;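 further: anti alpha tubulin signal scored within the nucleus-defined area of each cell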
Lmaj promast: Leishmania major promastigote growth inhibition, primary screen; Leishmania major promastigotes, resazurin fluorescence viability; inhibition, % at 10 µM; hit rate 9% among 200,000; in the data active means inhibition above about 50%;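 further: promastigotes grown with compound for 44 hours at 28 °C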
b-catenin transl: modulators of beta-catenin nuclear translocation, primary screen, imaging, HeLa cells, immunofluorescence, high-content; nuclear translocation activity, % at 5 µM; hit rate 0.3% among 190,000;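 active means nuclear translocation activity above 50% at 5 µM, with a well cell count of 50 or more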;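 further: per-cell ratio of nuclear to cytoplasmic median beta-catenin stain intensity; plate controls were DMSO negative control for no effect and GSK-3 inhibitor IX positive control for full effect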
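Assay system: human HeLa cells, native beta-catenin; doses: 5 µM primary, 0.02–20 µM confirmation; incubation: compound treatment 24 h, 37°C, 5% CO2; technique: fluorescence imaging of beta-catenin antibody stain plus DAPI; measure: % activation, nuclear-to-cytoplasmic median beta-catenin signal ratio per cell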
Dynein transport: inhibitors of GR-EGFP nuclear translocation, primary screen, dynein cargo transport inhibitor project, imaging, high-content, 3617.4 mouse cells; test concentration mostly 20 µM; stimulated with dexamethasone, 1 µM; active compounds read low; z-score, hits read low; hit rate 0.47% among 220,000;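 active means plate z-score of nuclear minus cytoplasmic receptor signal below a set negative limit, without overly bright fluorescence or cell loss, cut at about -3.5 in these data, passing the limit was not always enough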;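 further: z-score of nuclear minus cytoplasmic ring GR-EGFP intensity difference per well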
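medium = tetracycline-free induction medium containing charcoal-stripped FBS | probe or stimulus = dexamethasone, 1.0 µM final | timing = 48 h induction, then 1 h compound, then 30 min agonist, 37 °C | detection = automated 10x imaging of fixed Hoechst-stained cells | read-out basis = nuclear versus cytoplasmic GR-EGFP signal, averaged per well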
Autophagy mod: autophagy modulators in MEF cells, primary screen, imaging, high-content, MEF GFP-LC3. AID 463193, 2010. MEF GFP-LC3 puncta imaging; test concentration mostly 10 µM. calls only at 10 µM (by protocol). hit rate 0.98% among 190,000;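 active means percentage of spot-positive cells more than 3 SD above its plate mean, without a fluorescence outlier flag or 80% toxicity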;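 further: spot-positive cell cutoff set from DMSO-treated cells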
CHOP inhibitor: inhibitors of CHOP promoter induction, primary screen, cell-based, unfolded protein response, luciferase reporter; inhibition, % at 10 µM; hit rate 3.8% among 220,000; CHO-K1 CHOP-promoter luciferase, tunicamycin-induced, 15-18 h;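 active means compounds that reduced the stress-induced luciferase reporter signal by more than about 70% of percent inhibition, limit read from the data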;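 further: 0% = tunicamycin plus vehicle and 100% = wells without tunicamycin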
* marks the source's active call; other numbers are inactive results; i = inactive; nt = no result given; + = active, no number; ! = not confirmed by another sample.

SMILES | MT stabilize HCS | Lmaj promast | b-catenin transl | Dynein transport | Autophagy mod | CHOP inhibitor
COc1ccc(CCNC(=O)c2ccc(Cl)cc2Cl)cc1 | 3 | -5 | -2 | 0.1 | i | -36
CN(C)CCCNC(=S)NCCNc1nc2cc3c(cc2cc1C#N)OCO3 | 4 | -3 | -3 | 0.29 | i | 12
CCOC(=O)Cc1cnc(NC(=O)NC(C(=O)OCC)(c2ccccc2)C(F)(F)F)s1 (stereo not given) | 3 | -5 | nt | -0.45 | i | 85*
O=C(NCc1ccc(Cl)cc1)c1ccccc1CCc1ccccc1 | 3 | 1 | 1 | 0.59 | i | 46
O=C(O)CC12CC3CC(C1)CC(n1cncn1)(C3)C2 | 1 | -10 | 1 | -0.71 | i | -10
COc1ccc(Cn2c(C3CC3)nc3ccc(NC(=O)c4ccco4)cc3c2=O)cc1 | 13* | 23 | -1 | -0.21 | i | 33
COc1ccc(S(=O)(=O)Nc2ccc(NC(C)=O)cc2)cc1[N+](=O)[O-] | 2 | 0 | 0 | -0.87 | i | 6
Oc1ccc(Cn2ccnc2)c2cccnc12 | 2 | 99* | 0 | -0.0078 | i | -6
Cc1cc(NC(=O)c2cccc(S(=O)(=O)N3c4ccccc4CC3C)c2)no1 (stereo not given) | nt | nt | -1 | -0.81 | nt | 50
CC(/C=N/NC(=O)c1cc(-c2ccc(C)s2)[nH]n1)=C\c1ccccc1 | 28* | 1 | 1 | 0.91 | i | 96*
O=C(Cc1ccccc1)Nc1ccccc1Oc1ccccc1 | 2 | -8 | -1 | -0.32 | i | 18
CCCCN1C(=O)/C(=C(/C#N)C(=O)N2CCCC2)c2ccccc21 | nt | nt | 0 | -0.73 | nt | 10
Cc1ccc(S(=O)(=O)Nc2ccc(C(=O)OCC(=O)N(CCC#N)c3ccccc3)cc2)cc1C | 4 | 0 | -1 | 1.1 | i | 10
Cc1ccc(C#CC[N+](C)(C)CC#Cc2ccccc2)cc1 | 3 | 100* | 0 | 0.23 | i | -11
CCc1ccc(NC(=O)c2ccc(C3SCC(=O)N3CCc3ccccc3)cc2)cc1 (stereo not given) | 5 | 93* | -6 | -0.24 | i | 59
CCC(C)c1ccc(OCCN2CCCC2)cc1 (stereo not given) | 2 | 96* | nt | 0.38 | i | -25
Brc1ccc(-c2ncc3ccccn23)cc1 | nt | nt | 0 | -0.64 | nt | -1
CN1CCN(c2ccc([N+](=O)[O-])cc2C(=O)c2ccccc2)CC1 | 16 | 56* | 5 | 0.68 | i | 3
Cn1c(=NC(=O)CN2C(=O)C3CC=CCC3C2=O)sc2ccccc21 (stereo not given) | 4 | 99* | -3 | -1.3 | i | -24
O=C(CCCCCC(=O)N(CCO)CCO)N(CCO)CCO | 4 | 1 | -5 | 0.97 | i | -4
Cc1ccc(-c2ccc(/C=N/N=C3/NC(=O)C(CC(=O)O)S3)o2)c([N+](=O)[O-])c1 (stereo not given) | 2 | 100* | 2 | 0.55 | i | -6
O=C(OCc1nc2ccccc2[n+]([O-])c1C(=O)c1ccccc1)c1cccs1 | 3 | 86* | -2 | 2.3 | i | 6
COc1ccc(NC(=O)CCC(=O)N(Cc2ccc(OC)c(OC)c2)c2nccs2)cc1 | 3 | 54* | 3 | 0.73 | i | 28
N#CCCN(C(=O)Nc1ccc(Cl)c(Cl)c1)c1ccccc1 | 7 | 9 | -1 | -0.12 | i | 12
CC(C)CC(NC(=O)C(CC(C)C)NC(=O)C(Cc1ccc(OCc2ccccc2)cc1)NC(=O)OC(C)(C)C)C(N)=O (stereo not given) | 4 | 2 | 0 | -0.89 | i | 94*
SMILES | MT stabilize HCS | Lmaj promast | b-catenin transl | Dynein transport | Autophagy mod | CHOP inhibitor
O=c1cc(N2CCN(c3cccc(Cl)c3)CC2)[nH]c(=O)n1C1CCCCC1 | 9 | -1 | -2 | -0.75 | i | 74*
Cc1nn(C)c(Cl)c1CN1CCCC(CO)(Cc2cccc(Cl)c2)C1 (stereo not given) | 2 | 86* | 0 | 0.85 | i | 3
O=C1C2C3C=CC(CC3)C2C(=O)N1/N=C/c1ccccc1O (stereo not given) | 3 | -2 | 0 | -0.67 | i | -1
O=Cc1cnc(N2CCOCC2)nc1 | 3 | 47 | 1 | 1.6 | i | -11
Cc1[nH][nH]c(=O)c1C(c1ccc(-c2ccc(Cl)cc2Cl)o1)c1c(C)[nH][nH]c1=O | 2 | 100* | nt | -1.2 | i | -30
C=CCNC(=O)/C(C#N)=C/c1c(C)nn(-c2ccccc2)c1Cl | 3 | 99* | nt | -0.27 | i | -2
COc1ccccc1/C=C/C(=O)Oc1cccc2cccnc12 | 2 | 99* | -5 | -0.73 | i | -4
Cc1ccc(S(=O)(=O)N2CCN(C(=O)N(C)C)CC2)cc1 | 2 | -5 | 0 | -0.68 | i | 0
CC(C)(C)C(=O)NCCCc1nc2ccccc2n1CCCOc1ccc(Cl)cc1 | 2 | 20 | 2 | -0.3 | i | 53
O=C(c1ccc(CN2CCOCC2)cc1)N1CCN(c2cccc(Cl)c2)CC1 | 2 | 0 | 7 | -0.7 | i | 4
O=[N+]([O-])c1ccc(O)c(NC(=S)Nc2ccccc2)c1 | 1 | 0 | -7 | 0.53 | i | 19
O=C(c1ccco1)N1N=C(c2ccc(Br)cc2)CC1(O)C(F)(F)F (stereo not given) | 5 | -1 | -3 | -0.39 | i | 49
CC(O)C(C(=O)OCc1ccc([N+](=O)[O-])cc1)N1C(=O)c2ccccc2C1=O (stereo not given) | 3 | -2 | -1 | -0.6 | i | -14
Clc1ccc(OCCCNCc2ccccc2)c(Br)c1 | 3 | 91* | -2 | -0.29 | i | 35
Cc1ccc(C(=O)Nc2ccc(CC(=O)O)cc2)o1 | 2 | -2 | 1 | -0.14 | i | 34
COc1ccc(N2CCN(Cc3oc(CO)cc(=O)c3O)CC2)cc1 | 2 | 1 | 1 | -0.49 | i | 45
Cc1ccccc1OCC(=O)N/N=C1\SCC(=O)N1Cc1ccccc1 | 2 | 25 | -2 | -0.12 | i | 9
O=C(/C=C/c1ccco1)NC(=S)Nc1ccc(N2CCCC2)cc1 | 13* | 5 | -4 | 0.04 | i | -4
CN1CC(=O)N(CC(=O)Nc2ccc3c(c2)CCC3)C1=O | 3 | -2 | 1 | -0.65 | i | -6
CC(Nc1nc(N2CCNCC2)nc2ccccc12)c1ccccc1 (stereo not given) | 4 | 100* | -1 | 0.038 | + | -3
Cc1c(C(=O)Nc2ccc(S(=O)(=O)NCC3CCCO3)cc2)cccc1[N+](=O)[O-] (stereo not given) | 5 | 2 | 1 | 0.21 | i | 6
